Assays:
Rattus norvegicus [1] = assay: Biodistribution in liver of immature female rat after 1 hr administration of 3 micro Ci (111 kBq) in the presence of (+E2); type: ADME, organism-based; details: in vivo
Procedure, shortened: (§1)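 Immature female Long Evans rats (21–24 days, 45–70 g), unanesthetized in retention cages, given 3 µCi (111 kBq) 125I-labeled steroid i.v. via lateral tail vein. Vehicle was ethanol diluted in saline containing 1% Tween-80, giving 9% ethanol final. The blocking group received 60 µg unlabeled estradiol co-injected. Rats were killed under ether by axillary bleeding, and tissues were KCl-washed and gamma-counted. Data are %ID/g, mean ± SE, n=3–5.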

Rattus norvegicus [2] = assay: Biodistribution in kidney of immature female rat after 12 hour administration of 3 micro Ci (111 kBq) in the absence of 60 microg estradiol; type: ADME, organism-based; details: in vivo; procedure, shortened: as §1
Rattus norvegicus [3] = assay: Biodistribution in kidney of immature female rat after 1 hr administration of 3 micro Ci (111 kBq) in the absence of 60 microg estradiol; type: ADME, organism-based; details: in vivo; procedure, shortened: as §1
Rattus norvegicus [4] = assay: Biodistribution in liver of immature female rat after 3 hour administration of 3 micro Ci (111 kBq) in the absence of 60 microg estradiol; type: ADME, organism-based; details: in vivo; procedure, shortened: as §1
Rattus norvegicus [5] = assay: Biodistribution in liver of immature female rat after 5 hour administration of 3 micro Ci (111 kBq) in the absence of 60 microg estradiol; type: ADME, organism-based; details: in vivo; procedure, shortened: as §1
Rattus norvegicus [6] = assay: Biodistribution in lungs of immature female rat after 12 hour administration of 3 micro Ci (111 kBq) in the absence of 60 microg estradiol; type: ADME, organism-based, Lung; details: in vivo
Procedure, shortened: (§2)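 Immature female Long Evans rats (21–24 days, 45–70 g), three to five per group, given 125I-labeled steroid (3 μCi, 111 kBq) by lateral tail vein without anesthesia. Vehicle: ethanol diluted in saline with 1% Tween-80, final ethanol 9%, 0.22 μm filtered. +E2 groups received 60 μg unlabeled estradiol co-injected. Killed under ether at set times; tissues KCl-washed, blotted, weighed, gamma counted; %ID/g, mean with SE.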

Rattus norvegicus [7] = assay: Biodistribution in lungs of immature female rat after 1 hr administration of 3 micro Ci (111 kBq) in the presence of (+E2); type: ADME, organism-based, Lung; details: in vivo; procedure, shortened: as §1
Rattus norvegicus [8] = assay: Biodistribution in lungs of immature female rat after 5 hour administration of 3 micro Ci (111 kBq) in the absence of 60 microg estradiol; type: ADME, organism-based, Lung; details: in vivo; procedure, shortened: as §2
Rattus norvegicus [9] = assay: Biodistribution in fat of immature female rat after 12 hour administration of 3 micro Ci (111 kBq) in the absence of 60 microg estradiol; type: ADME, organism-based, Adipose tissue; details: in vivo; procedure, shortened: as §1
Rattus norvegicus [10] = assay: Biodistribution in fat of immature female rat after 1 hr administration of 3 micro Ci (111 kBq) in the absence of 60 microg estradiol; type: ADME, organism-based, Adipose tissue; details: in vivo; procedure, shortened: as §1
Rattus norvegicus [11] = assay: Biodistribution in fat of immature female rat after 1 hr administration of 3 micro Ci (111 kBq) in the presence of (+E2); type: ADME, organism-based, Adipose tissue; details: in vivo; procedure, shortened: as §1
Rattus norvegicus [12] = assay: Biodistribution in fat of immature female rat after 3 hour administration of 3 micro Ci (111 kBq) in the absence of 60 microg estradiol; type: ADME, organism-based, Adipose tissue; details: in vivo; procedure, shortened: as §1
Rattus norvegicus [13] = assay: Biodistribution in fat of immature female rat after 5 hour administration of 3 micro Ci (111 kBq) in the absence of 60 microg estradiol; type: ADME, organism-based, Adipose tissue; details: in vivo; procedure, shortened: as §1
Rattus norvegicus [14] = assay: Biodistribution in muscle of immature female rat after 12 hour administration of 3 micro Ci (111 kBq) in the absence of 60 microg estradiol; type: ADME, organism-based, Muscle tissue; details: in vivo; procedure, shortened: as §2
Rattus norvegicus [15] = assay: Biodistribution in muscle of immature female rat after 5 hour administration of 3 micro Ci (111 kBq) in the absence of 60 microg estradiol; type: ADME, organism-based, Muscle tissue; details: in vivo; procedure, shortened: as §2
Rattus norvegicus [16] = assay: Biodistribution in spleen of immature female rat after 12 hour administration of 3 micro Ci (111 kBq) in the absence of 60 microg estradiol; type: ADME, organism-based; details: in vivo; procedure, shortened: as §2
Rattus norvegicus [17] = assay: Biodistribution in spleen of immature female rat after 1 hr administration of 3 micro Ci (111 kBq) in the presence of (+E2); type: ADME, organism-based; details: in vivo; procedure, shortened: as §2
Rattus norvegicus [18] = assay: Biodistribution in spleen of immature female rat after 3 hour administration of 3 micro Ci (111 kBq) in the absence of 60 microg estradiol; type: ADME, organism-based; details: in vivo; procedure, shortened: as §2
Rattus norvegicus [19] = assay: Biodistribution in blood of immature female rat after 5 hour administration of 3 micro Ci (111 kBq) in the absence of 60 microg estradiol; type: ADME, organism-based; details: in vivo; procedure, shortened: as §1
Rattus norvegicus [20] = assay: Biodistribution in kidney of immature female rat after 5 hour administration of 3 micro Ci (111 kBq) in the absence of 60 microg estradiol; type: ADME, organism-based; details: in vivo; procedure, shortened: as §1
Rattus norvegicus [21] = assay: Biodistribution in uterus / spleen, muscle, lungs of immature female rat after 12 hour administration of 3 micro Ci (111 kBq) in the absence of 60 microg estradiol; type: ADME, organism-based; details: in vivo
Procedure, shortened: (§3)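 Immature female Long Evans rats (21–24 days, 45–70 g), 3–5 per group, unanesthetized in retention cages, given 3 μCi (111 kBq) 125I-labeled steroid by lateral tail vein. Vehicle: ethanol diluted with saline containing 1% Tween-80, final ethanol 9%. +E2 group co-injected 60 μg unlabeled estradiol (1 h only). Killed under ether; tissues KCl-washed, weighed, gamma-counted. Output: %ID/g (mean, SE) and uterus to blood or nontarget (muscle, spleen, lungs) ratios.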

Rattus norvegicus [22] = assay: Biodistribution in uterus / spleen, muscle, lungs of immature female rat after 1 hr administration of 3 micro Ci (111 kBq) in the absence of 60 microg estradiol; type: ADME, organism-based; details: in vivo
Procedure, shortened: (§4)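 Same in vivo procedure: immature female Long Evans rats (21–24 days), three to five per group, 3 μCi (111 kBq) tracer i.v. via tail vein in 9% ethanol/saline/1% Tween-80, ± 60 μg estradiol co-injected at 1 h. Uterus %ID/g (gamma counting) divided by blood, or by nontarget organ (muscle, spleen, lungs), %ID/g to give ratios.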

Rattus norvegicus [23] = assay: Biodistribution in uterus of immature female rat after 1 hr administration of 3 micro Ci (111 kBq) in the absence of 60 microg estradiol; type: ADME, organism-based; details: in vivo; procedure, shortened: as §3
Rattus norvegicus [24] = assay: Biodistribution in uterus of immature female rat after 3 hour administration of 3 micro Ci (111 kBq) in the absence of 60 microg estradiol; type: ADME, organism-based; details: in vivo; procedure, shortened: as §3
Rattus norvegicus [25] = assay: Biodistribution in thyroid of immature female rat after 5 hour administration of 3 micro Ci (111 kBq) in the absence of 60 microg estradiol; type: ADME, organism-based, Thyroid gland; details: in vivo; procedure, shortened: as §2
Rattus norvegicus [26] = assay: Biodistribution in uterus / blood of immature female rat after 1 hr administration of 3 micro Ci (111 kBq) in the absence of 60 microg estradiol; type: ADME, organism-based; details: in vivo; procedure, shortened: as §4
Rattus norvegicus [27] = assay: Biodistribution in uterus / blood of immature female rat after 1 hr administration of 3 micro Ci (111 kBq) in the presence of (+E2); type: ADME, organism-based; details: in vivo; procedure, shortened: as §4
Rattus norvegicus [28] = assay: Biodistribution in uterus / blood of immature female rat after 3 hour administration of 3 micro Ci (111 kBq) in the absence of 60 microg estradiol; type: ADME, organism-based; details: in vivo; procedure, shortened: as §4
Rattus norvegicus [29] = assay: Biodistribution in uterus / blood of immature female rat after 5 hour administration of 3 micro Ci (111 kBq) in the absence of 60 microg estradiol; type: ADME, organism-based; details: in vivo; procedure, shortened: as §4
[30] = target: Estrogen receptor (Mus musculus) (UniProt O08537+P19785); assay: Relative binding affinity (RBA) against murine cytoplasmic estrogen receptor incubated at 0-4 degree Celsius for 18 hours; type: protein assay
Procedure, shortened: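 Competitive binding on murine uterine cytoplasmic extract with 20 nM [3H]estradiol and competitor steroids at 2 nM–20 μM, incubated 18 h at 0–4 °C. RBA = 100 × ratio of […] concentration giving 50% competition for specific binding. Mean of three experiments with SD.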

Estrogen receptor (Mus musculus), sequence (O08537 whole entry, looked up): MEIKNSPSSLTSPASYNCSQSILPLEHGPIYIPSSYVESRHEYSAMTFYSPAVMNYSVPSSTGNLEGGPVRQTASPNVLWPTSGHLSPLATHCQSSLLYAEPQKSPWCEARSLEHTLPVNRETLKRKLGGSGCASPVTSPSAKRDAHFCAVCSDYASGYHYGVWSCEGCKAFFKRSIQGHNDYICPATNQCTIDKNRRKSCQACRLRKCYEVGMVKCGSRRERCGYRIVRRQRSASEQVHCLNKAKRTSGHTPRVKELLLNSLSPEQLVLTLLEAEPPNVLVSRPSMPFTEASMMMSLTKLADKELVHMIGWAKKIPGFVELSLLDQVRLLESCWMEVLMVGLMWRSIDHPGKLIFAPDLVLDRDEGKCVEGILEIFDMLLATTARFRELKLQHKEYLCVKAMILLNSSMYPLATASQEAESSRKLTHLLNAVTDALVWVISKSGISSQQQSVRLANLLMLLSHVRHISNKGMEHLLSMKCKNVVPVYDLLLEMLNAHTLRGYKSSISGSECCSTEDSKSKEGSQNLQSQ
Estrogen receptor (Mus musculus), sequence (P19785 whole entry, looked up): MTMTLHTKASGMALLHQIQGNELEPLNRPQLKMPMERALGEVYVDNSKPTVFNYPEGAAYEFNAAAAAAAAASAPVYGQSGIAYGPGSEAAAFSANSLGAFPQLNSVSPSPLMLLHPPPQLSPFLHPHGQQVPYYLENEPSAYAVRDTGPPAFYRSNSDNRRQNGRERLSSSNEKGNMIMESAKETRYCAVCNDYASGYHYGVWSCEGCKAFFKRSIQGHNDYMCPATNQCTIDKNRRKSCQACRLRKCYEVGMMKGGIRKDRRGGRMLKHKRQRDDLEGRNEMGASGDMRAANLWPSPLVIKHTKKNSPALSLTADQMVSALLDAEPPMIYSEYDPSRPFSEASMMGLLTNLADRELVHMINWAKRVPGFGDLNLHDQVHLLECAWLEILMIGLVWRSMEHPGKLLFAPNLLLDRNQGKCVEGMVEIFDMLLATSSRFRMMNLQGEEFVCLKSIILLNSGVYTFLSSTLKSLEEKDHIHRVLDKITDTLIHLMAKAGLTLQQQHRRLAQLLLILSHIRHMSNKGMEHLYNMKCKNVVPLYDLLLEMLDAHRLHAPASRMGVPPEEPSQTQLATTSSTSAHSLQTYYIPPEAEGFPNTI

C[C@@H]1Cc2c(ccc(O)c2F)[C@H]2CC[C@@]3(C)[C@@H](CC[C@@]3(O)/C=C/I)[C@H]12
ID/g (Rattus norvegicus [1]): 5.84%
ID/g (Rattus norvegicus [2]): 0.32%
ID/g (Rattus norvegicus [3]): 1.41%
ID/g (Rattus norvegicus [4]): 3.44%
ID/g (Rattus norvegicus [5]): 3.6%
ID/g (Rattus norvegicus [6]): 0.23%
ID/g (Rattus norvegicus [7]): 1.86%
ID/g (Rattus norvegicus [8]): 0.77%
ID/g (Rattus norvegicus [9]): 1.67%
ID/g (Rattus norvegicus [10]): 0.03%
ID/g (Rattus norvegicus [11]): 5.65%
ID/g (Rattus norvegicus [12]): 4%
ID/g (Rattus norvegicus [13]): 4.59%
ID/g (Rattus norvegicus [14]): 0.16%
ID/g (Rattus norvegicus [15]): 0.56%
ID/g (Rattus norvegicus [16]): 0.19%
ID/g (Rattus norvegicus [17]): 1.29%
ID/g (Rattus norvegicus [18]): 0.91%
ID/g (Rattus norvegicus [19]): 0.39%
ID/g (Rattus norvegicus [20]): 0.89%
uterus to nontarget tissue ratio (Rattus norvegicus [21]): 15.57%
uterus-to-nontarget tissue uptake ratio (Rattus norvegicus [22]): 5.03%
ID/g (Rattus norvegicus [23]): 4.71%
ID/g (Rattus norvegicus [24]): 5.29%
ID/g (Rattus norvegicus [25]): 114%
uterus-to-blood ratio of %ID/g (Rattus norvegicus [26]): 12.53%
uterus/blood %ID/g ratio (Rattus norvegicus [27]): 2.68%
uterus to blood %ID/g ratio (unitless) (Rattus norvegicus [28]): 17.28%
uterus to blood ratio (Rattus norvegicus [29]): 16.4%
RBA [30]: 36.4

C[C@@H]1Cc2c(ccc(O)c2F)[C@H]2CC[C@@]3(C)[C@@H](CC[C@@]3(O)/C=C\I)[C@H]12
ID/g (Rattus norvegicus [1]): 1.54%
ID/g (Rattus norvegicus [2]): 0.29%
ID/g (Rattus norvegicus [3]): 1.07%
ID/g (Rattus norvegicus [4]): 1.18%
ID/g (Rattus norvegicus [5]): 1.36%
ID/g (Rattus norvegicus [6]): 0.24%
ID/g (Rattus norvegicus [7]): 0.67%
ID/g (Rattus norvegicus [8]): 0.48%
ID/g (Rattus norvegicus [9]): 0.89%
ID/g (Rattus norvegicus [10]): 1.3%
ID/g (Rattus norvegicus [11]): 1.39%
ID/g (Rattus norvegicus [12]): 1.42%
ID/g (Rattus norvegicus [13]): 1.7%
ID/g (Rattus norvegicus [14]): 0.16%
ID/g (Rattus norvegicus [15]): 0.34%
ID/g (Rattus norvegicus [16]): 0.25%
ID/g (Rattus norvegicus [17]): 0.69%
ID/g (Rattus norvegicus [18]): 0.72%
ID/g (Rattus norvegicus [19]): 0.36%
ID/g (Rattus norvegicus [20]): 0.67%
uterus to nontarget tissue ratio (Rattus norvegicus [21]): 17.02%
ID/g (Rattus norvegicus [22]): 5.41%
ID/g (Rattus norvegicus [23]): 3.55%
ID/g (Rattus norvegicus [24]): 4.11%
ID/g (Rattus norvegicus [25]): 380%
uterus-to-blood ratio of %ID/g (Rattus norvegicus [26]): 8.35%
uterus/blood %ID/g ratio (Rattus norvegicus [27]): 1.16%
uterus to blood %ID/g ratio (unitless) (Rattus norvegicus [28]): 10.6%
uterus to blood ratio (Rattus norvegicus [29]): 10.01%
RBA [30]: 36.8

C[C@]12CC[C@@H]3c4ccc(O)c(F)c4CC[C@H]3[C@@H]1CC[C@@]2(O)/C=C/I
ID/g (Rattus norvegicus [1]): 3.06%
ID/g (Rattus norvegicus [2]): 0.08%
ID/g (Rattus norvegicus [3]): 0.93%
ID/g (Rattus norvegicus [4]): 2.2%
ID/g (Rattus norvegicus [5]): 1.21%
ID/g (Rattus norvegicus [6]): 0.1%
ID/g (Rattus norvegicus [7]): 0.75%
ID/g (Rattus norvegicus [8]): 0.28%
ID/g (Rattus norvegicus [9]): 0.3%
ID/g (Rattus norvegicus [10]): 2.97%
ID/g (Rattus norvegicus [11]): 1.14%
ID/g (Rattus norvegicus [12]): 1.59%
ID/g (Rattus norvegicus [13]): 1.67%
ID/g (Rattus norvegicus [14]): 0.06%
ID/g (Rattus norvegicus [15]): 0.14%
ID/g (Rattus norvegicus [16]): 0.1%
ID/g (Rattus norvegicus [17]): 0.51%
ID/g (Rattus norvegicus [18]): 0.36%
ID/g (Rattus norvegicus [19]): 0.26%
ID/g (Rattus norvegicus [20]): 0.26%
uterus to nontarget tissue ratio (Rattus norvegicus [21]): 5.4%
uterus-to-nontarget tissue uptake ratio (Rattus norvegicus [22]): 6.39%
ID/g (Rattus norvegicus [23]): 3.75%
ID/g (Rattus norvegicus [24]): 4.24%
ID/g (Rattus norvegicus [25]): 208%
uterus-to-blood ratio of %ID/g (Rattus norvegicus [26]): 5.42%
uterus/blood %ID/g ratio (Rattus norvegicus [27]): 1.02%
uterus to blood %ID/g ratio (unitless) (Rattus norvegicus [28]): 4.56%
uterus to blood ratio (Rattus norvegicus [29]): 9.01%
RBA [30]: 55.9

Source: ChEMBL document CHEMBL1126849, “Synthesis of A-ring fluorinated derivatives of (17 alpha,20E/Z)-[125I]iodovinylestradiols: effect on receptor binding and receptor-mediated target tissue uptake” (J Med Chem, 1993)
